Data published in the M2OR odorant receptor database.
Substitutions are numbered along the chain they refer to.

Columns and labels:
Settings in all cases: stereoisomer not certain
O10R2 I170L = system: T1, O10R2 I170L
T1 sequence (whole entry): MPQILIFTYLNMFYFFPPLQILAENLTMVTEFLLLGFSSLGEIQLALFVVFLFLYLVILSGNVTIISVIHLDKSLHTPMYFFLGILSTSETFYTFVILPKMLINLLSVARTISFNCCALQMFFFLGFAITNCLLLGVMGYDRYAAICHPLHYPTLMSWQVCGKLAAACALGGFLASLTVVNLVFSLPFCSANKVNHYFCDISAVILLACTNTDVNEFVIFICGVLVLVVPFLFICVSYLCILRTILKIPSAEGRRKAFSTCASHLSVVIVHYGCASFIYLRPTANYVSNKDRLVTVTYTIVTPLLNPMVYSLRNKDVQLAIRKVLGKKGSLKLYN
How it was run: (§1)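 Transient luciferase assays in mammalian cell lines were common, though methods varied by source. The values come from published papers and their supplementary material, with extra details from the original authors when needed. Responsive refers to a measured signal the original authors judged statistically different from baseline, and non-responsive (inactive) to the remainder.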

O10T2 I137M = system: T2, O10T2 I137M
T2 sequence (whole entry): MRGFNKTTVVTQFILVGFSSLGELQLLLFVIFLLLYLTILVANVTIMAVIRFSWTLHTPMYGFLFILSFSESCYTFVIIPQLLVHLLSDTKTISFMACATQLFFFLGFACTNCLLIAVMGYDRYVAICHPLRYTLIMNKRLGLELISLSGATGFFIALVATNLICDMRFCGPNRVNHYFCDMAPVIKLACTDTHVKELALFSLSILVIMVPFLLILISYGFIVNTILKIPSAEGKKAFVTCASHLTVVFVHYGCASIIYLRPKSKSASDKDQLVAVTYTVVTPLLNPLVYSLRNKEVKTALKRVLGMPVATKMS
How it was run: as §1

O10V1 Q123R = system: T3, O10V1 Q123R
T3 sequence (whole entry): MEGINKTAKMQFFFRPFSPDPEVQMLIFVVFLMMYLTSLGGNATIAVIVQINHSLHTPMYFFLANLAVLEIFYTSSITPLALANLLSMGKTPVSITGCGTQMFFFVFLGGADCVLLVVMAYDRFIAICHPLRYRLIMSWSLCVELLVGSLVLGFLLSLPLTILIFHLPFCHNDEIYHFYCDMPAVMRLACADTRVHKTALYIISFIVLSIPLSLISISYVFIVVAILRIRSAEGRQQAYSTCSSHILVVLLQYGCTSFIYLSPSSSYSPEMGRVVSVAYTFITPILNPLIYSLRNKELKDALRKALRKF
How it was run: as §1

O10X1 N4T R181S = system: T4, O10X1 N4T R181S
T4 sequence (whole entry): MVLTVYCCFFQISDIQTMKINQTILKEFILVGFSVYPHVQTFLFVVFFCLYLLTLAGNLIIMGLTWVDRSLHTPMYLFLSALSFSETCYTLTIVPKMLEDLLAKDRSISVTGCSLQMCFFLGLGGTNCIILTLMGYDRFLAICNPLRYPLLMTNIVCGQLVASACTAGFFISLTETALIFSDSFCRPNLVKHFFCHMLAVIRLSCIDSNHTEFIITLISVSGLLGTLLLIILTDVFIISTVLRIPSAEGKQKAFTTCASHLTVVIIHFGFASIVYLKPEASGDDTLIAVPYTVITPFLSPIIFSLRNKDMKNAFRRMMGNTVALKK
How it was run: as §1

O11G2 F3I I99N V116I = system: T5, O11G2 F3I I99N V116I
T5 sequence (whole entry): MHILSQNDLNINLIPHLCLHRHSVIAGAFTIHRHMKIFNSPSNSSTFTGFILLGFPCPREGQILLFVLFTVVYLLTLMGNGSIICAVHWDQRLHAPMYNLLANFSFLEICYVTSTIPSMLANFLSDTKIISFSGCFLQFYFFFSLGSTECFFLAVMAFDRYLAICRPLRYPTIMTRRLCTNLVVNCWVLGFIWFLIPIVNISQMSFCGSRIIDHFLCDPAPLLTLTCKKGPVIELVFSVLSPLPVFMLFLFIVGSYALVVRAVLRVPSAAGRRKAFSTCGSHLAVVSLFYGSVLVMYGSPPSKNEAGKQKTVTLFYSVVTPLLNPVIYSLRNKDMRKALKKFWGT
How it was run: as §1

O11H1 M240V = system: T6, O11H1 M240V
T6 sequence (whole entry): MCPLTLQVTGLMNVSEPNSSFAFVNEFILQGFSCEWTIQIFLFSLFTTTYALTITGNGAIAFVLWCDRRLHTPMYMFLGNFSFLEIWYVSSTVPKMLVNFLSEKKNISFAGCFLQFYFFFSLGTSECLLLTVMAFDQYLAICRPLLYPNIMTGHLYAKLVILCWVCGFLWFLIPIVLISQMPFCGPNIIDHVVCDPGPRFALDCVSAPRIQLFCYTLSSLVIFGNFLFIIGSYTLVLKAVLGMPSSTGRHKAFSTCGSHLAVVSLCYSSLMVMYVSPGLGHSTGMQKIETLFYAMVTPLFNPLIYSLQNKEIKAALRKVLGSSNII
How it was run: as §1

O11H6 I107T = system: T7, O11H6 I107T
T7 sequence (whole entry): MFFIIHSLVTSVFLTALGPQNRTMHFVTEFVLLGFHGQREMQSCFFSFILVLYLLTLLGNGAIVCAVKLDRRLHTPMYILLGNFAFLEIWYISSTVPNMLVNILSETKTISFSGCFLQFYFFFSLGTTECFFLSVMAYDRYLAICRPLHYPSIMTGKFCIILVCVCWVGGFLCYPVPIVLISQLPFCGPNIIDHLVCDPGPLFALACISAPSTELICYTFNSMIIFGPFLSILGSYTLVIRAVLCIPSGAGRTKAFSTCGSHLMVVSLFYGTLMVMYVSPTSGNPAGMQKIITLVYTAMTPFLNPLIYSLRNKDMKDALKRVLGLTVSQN
How it was run: as §1

O11HC C156Y V240M = system: T8, O11HC C156Y V240M
T8 sequence (whole entry): T6 sequence (whole entry) with S33T, R68W, V240M
How it was run: as §1

O12D2 S104F = system: T9, O12D2 S104F
T9 sequence (whole entry): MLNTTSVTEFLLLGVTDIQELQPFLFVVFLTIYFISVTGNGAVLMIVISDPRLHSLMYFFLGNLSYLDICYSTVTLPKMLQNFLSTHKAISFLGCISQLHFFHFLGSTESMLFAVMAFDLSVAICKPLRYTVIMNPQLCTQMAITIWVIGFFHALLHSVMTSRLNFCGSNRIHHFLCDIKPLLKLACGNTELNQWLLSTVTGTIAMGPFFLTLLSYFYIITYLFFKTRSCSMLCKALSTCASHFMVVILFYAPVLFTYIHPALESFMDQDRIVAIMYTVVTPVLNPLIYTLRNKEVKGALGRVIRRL
How it was run: as §1

O13C2 H6Q = system: T10, O13C2 H6Q
T10 sequence (whole entry): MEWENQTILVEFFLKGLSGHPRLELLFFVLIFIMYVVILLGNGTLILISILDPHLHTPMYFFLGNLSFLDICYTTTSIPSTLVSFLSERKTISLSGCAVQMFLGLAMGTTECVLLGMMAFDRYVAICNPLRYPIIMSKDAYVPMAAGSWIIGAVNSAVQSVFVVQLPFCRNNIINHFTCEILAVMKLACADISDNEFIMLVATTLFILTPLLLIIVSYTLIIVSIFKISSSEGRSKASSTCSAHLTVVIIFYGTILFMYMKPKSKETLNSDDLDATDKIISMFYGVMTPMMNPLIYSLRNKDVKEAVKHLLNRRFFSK
How it was run: as §1

O13C8 A19D = system: T11, O13C8 A19D
T11 sequence (whole entry): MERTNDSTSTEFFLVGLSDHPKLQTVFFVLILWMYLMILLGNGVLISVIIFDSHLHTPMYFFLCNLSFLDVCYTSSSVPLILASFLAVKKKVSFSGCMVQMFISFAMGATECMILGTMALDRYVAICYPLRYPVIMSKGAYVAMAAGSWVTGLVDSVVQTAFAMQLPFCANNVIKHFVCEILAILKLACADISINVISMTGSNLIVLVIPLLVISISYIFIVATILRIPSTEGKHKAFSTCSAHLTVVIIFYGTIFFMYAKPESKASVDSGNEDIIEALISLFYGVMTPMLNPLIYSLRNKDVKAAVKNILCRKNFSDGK
How it was run: as §1

O13C9 H17L V19G L23H = system: T12, O13C9 H17L V19G L23H
T12 sequence (whole entry): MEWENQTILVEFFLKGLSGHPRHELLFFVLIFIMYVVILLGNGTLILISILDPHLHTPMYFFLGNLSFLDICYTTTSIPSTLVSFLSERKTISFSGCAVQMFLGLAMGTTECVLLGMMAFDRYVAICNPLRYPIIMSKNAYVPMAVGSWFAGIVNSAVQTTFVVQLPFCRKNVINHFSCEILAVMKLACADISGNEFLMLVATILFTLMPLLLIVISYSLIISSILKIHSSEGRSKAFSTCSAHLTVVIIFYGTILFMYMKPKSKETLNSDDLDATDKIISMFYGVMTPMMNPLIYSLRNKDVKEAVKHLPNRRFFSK
How it was run: as §1

O13C9 Q6H = system: T13, O13C9 Q6H
T13 sequence (whole entry): T12 sequence (whole entry) with Q6H, L17H, G19V, H23L
How it was run: as §1

O13F1 F18S T254M = system: T14, O13F1 F18S T254M
T14 sequence (whole entry): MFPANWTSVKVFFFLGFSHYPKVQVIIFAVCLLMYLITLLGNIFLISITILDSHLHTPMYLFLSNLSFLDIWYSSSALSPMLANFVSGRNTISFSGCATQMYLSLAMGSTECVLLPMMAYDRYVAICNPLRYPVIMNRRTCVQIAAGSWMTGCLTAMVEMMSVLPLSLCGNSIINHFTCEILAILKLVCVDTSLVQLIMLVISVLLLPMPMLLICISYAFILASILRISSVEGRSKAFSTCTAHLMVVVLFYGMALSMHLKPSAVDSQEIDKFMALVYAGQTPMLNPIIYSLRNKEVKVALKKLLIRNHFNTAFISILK
How it was run: as §1

O13F1 F18S = system: T15, O13F1 F18S
T15 sequence (whole entry): T14 sequence (whole entry) with M254T
How it was run: as §1

O13G1 K46I M146L = system: T16, O13G1 K46I M146L
T16 sequence (whole entry): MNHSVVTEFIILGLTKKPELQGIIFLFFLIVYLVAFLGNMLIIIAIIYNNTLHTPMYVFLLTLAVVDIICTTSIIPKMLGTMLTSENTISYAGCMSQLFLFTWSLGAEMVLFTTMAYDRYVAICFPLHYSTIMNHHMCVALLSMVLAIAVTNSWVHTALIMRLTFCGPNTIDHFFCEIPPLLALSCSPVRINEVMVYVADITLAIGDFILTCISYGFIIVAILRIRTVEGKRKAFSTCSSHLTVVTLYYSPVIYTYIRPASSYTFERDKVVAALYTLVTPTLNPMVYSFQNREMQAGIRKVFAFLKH
How it was run: as §1

O13G1 = system: T17, O13G1
T17 sequence (whole entry): T16 sequence (whole entry) with I46K, I132V, L146M
How it was run: as §1

O13H1 Y266S = system: T18, O13H1 Y266S
T18 sequence (whole entry): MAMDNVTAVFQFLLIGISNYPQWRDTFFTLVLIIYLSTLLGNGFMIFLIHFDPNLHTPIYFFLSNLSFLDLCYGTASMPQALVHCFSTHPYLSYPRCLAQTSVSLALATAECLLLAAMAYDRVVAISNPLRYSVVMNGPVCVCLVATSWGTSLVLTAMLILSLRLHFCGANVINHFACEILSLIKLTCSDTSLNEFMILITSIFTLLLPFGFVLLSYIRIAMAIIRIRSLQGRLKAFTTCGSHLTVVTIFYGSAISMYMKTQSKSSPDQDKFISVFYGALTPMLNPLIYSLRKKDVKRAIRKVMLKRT
How it was run: as §1

O13J1 = system: T19, O13J1
T19 sequence (whole entry): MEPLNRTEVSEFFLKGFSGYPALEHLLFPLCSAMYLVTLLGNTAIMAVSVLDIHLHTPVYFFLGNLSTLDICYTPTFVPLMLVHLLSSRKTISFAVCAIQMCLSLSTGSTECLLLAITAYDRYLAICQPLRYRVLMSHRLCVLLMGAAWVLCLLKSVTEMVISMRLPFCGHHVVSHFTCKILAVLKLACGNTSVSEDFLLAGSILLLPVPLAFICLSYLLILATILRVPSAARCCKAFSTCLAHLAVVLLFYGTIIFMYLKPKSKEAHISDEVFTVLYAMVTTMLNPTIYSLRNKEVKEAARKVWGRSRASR
How it was run: as §1

O1440 = system: T20, O1440
T20 sequence (whole entry): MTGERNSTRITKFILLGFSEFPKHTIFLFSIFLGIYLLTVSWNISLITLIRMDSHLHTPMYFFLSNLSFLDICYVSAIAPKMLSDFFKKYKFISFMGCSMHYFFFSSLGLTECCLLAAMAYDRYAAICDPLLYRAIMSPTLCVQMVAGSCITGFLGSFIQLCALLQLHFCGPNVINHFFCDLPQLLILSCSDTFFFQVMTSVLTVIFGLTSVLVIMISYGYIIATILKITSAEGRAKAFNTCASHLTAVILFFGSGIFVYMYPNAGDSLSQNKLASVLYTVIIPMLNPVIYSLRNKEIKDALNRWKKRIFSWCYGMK
How it was run: as §1

Measured: odorant receptor agonist call;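 also: active if original authors judged signal statistically different from baseline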

CC1=NC(C)C(C)S1 (centres undefined)
not listed: O1440
inactive: all other assays above

CC1=C(O)C(=O)C(C)O1 (centres undefined)
not listed: O1440
inactive: all other assays above

C1CCCCCCCCCCCCCC1
inactive: O1440
